Experimental data taken from ChEMBL document CHEMBL2163229, “Identifying novel adenosine receptor ligands by simultaneous proteochemometric modeling of rat and human bioactivity data” (J Med Chem, 2012).

Experiments:
Adenosine receptor A2a [1] = biological target: T1, Adenosine receptor A2a (Homo sapiens, UniProt P29274); assay: Displacement of [3H]ZM241385 from human adenosine A2A receptor expressed in HEK 293 cells at 10 uM after 2 hrs by scintillation counting; type: cell-based; conditions: HEK293
T1 sequence (P29274 whole entry): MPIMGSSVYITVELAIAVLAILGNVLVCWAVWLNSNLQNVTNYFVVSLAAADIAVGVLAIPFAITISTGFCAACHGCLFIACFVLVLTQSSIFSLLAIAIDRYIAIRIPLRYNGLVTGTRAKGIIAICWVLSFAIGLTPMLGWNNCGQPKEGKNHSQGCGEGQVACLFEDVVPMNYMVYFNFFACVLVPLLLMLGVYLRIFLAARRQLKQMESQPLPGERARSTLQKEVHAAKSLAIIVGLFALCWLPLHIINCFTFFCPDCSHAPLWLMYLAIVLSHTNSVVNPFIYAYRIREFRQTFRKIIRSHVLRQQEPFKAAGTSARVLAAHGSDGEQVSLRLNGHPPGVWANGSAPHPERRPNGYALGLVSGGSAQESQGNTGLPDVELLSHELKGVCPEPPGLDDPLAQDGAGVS

[2] = biological target: T2, Adenosine receptor A3 (Homo sapiens) (UniProt P0DMS8); assay: Displacement of [3H]PSB11 from human adenosine A3 receptor expressed in HEK 293 cells at 10 uM after 1 hr by scintillation counting; type: cell-based; conditions: HEK293
T2 sequence (whole entry): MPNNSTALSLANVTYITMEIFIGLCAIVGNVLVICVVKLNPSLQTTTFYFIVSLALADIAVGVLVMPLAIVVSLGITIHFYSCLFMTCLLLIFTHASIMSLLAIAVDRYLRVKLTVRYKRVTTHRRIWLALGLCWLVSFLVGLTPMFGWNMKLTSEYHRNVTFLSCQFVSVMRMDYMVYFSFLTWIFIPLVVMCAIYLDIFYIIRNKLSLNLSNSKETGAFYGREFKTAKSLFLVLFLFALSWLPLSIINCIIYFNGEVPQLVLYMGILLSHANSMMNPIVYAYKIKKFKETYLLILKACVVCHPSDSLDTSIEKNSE

[3] = biological target: T3, Adenosine receptor A2b (Homo sapiens) (UniProt P29275); assay: Displacement of [3H][…] from human adenosine A2B receptor expressed in CHO cells at 10 uM after 2 hrs by scintillation counting; type: cell-based
T3 sequence (whole entry): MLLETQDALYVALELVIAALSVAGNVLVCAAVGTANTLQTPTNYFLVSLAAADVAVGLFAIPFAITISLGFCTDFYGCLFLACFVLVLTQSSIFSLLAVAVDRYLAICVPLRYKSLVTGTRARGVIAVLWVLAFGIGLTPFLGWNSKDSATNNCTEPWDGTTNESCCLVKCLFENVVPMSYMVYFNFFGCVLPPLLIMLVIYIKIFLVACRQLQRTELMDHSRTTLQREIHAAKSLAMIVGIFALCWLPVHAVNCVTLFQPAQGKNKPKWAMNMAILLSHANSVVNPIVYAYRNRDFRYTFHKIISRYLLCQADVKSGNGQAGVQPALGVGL
Procedure, shortened: (§1)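 Stably transfected CHO membranes (15 μg protein) with 1.0 nM [3H]PSB603 final in 50 mM Tris·HCl pH 7.4, 1 U/mL ADA, 0.1% CHAPS, 2 h at 25 °C. Nonspecific binding with 100 μM NECA. GF/C filtration; washes in ice-cold Tris·HCl pH 7.4 plus 0.1% BSA. Ki by nonlinear regression using radioligand Ki of 0.41 nM.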

Adenosine receptor A1 = biological target: T4, Adenosine receptor A1 (Homo sapiens, UniProt P30542); assay: Displacement of [3H]DPCPX from human adenosine A1 receptor expressed in CHO cells after 1 hr by scintillation counting; type: cell-based
T4 sequence (P30542 whole entry): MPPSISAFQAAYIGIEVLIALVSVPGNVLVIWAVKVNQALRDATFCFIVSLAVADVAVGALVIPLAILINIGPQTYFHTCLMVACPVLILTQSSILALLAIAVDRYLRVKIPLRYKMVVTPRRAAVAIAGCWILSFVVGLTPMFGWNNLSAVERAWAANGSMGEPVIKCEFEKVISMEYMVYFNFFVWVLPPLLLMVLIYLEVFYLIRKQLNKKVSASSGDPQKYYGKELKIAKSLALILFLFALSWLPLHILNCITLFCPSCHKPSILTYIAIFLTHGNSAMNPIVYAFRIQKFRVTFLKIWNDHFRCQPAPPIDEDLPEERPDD

[4] = biological target: T5, Adenosine receptor A1 (Homo sapiens) (UniProt P30542); assay: Displacement of [3H]DPCPX from human adenosine A1 receptor expressed in CHO cells at 10 uM after 1 hr by scintillation counting; type: cell-based
T5 sequence (whole entry): T4 sequence (P30542 whole entry)

Adenosine receptor A2a [5] = biological target: T1, Adenosine receptor A2a; assay: Displacement of [3H]ZM241385 from human adenosine A2A receptor expressed in HEK 293 cells after 2 hrs by scintillation counting; type: cell-based, HEK293
Adenosine receptor A3 = biological target: T6, Adenosine receptor A3 (Homo sapiens, UniProt P0DMS8); assay: Displacement of [3H]PSB11 from human adenosine A3 receptor expressed in HEK 293 cells after 1 hr by scintillation counting; type: cell-based, HEK293
T6 sequence (P0DMS8 whole entry): T2 sequence (whole entry)

Adenosine receptor A2b = biological target: T7, Adenosine receptor A2b (Homo sapiens, UniProt P29275); assay: Displacement of [3H][…] from human adenosine A2B receptor expressed in CHO cells after 2 hrs by scintillation counting; type: cell-based; procedure, shortened: as §1
T7 sequence (P29275 whole entry): T3 sequence (whole entry)

Compound | inhibition (Adenosine receptor A2a [1]) [%] | inhibition [2] [%] | inhibition [3] [%] | Ki (Adenosine receptor A1) [nM] | inhibition [4] [%] | Ki (Adenosine receptor A2a [5]) [nM] | Ki (Adenosine receptor A3) [nM] | Ki (Adenosine receptor A2b) [nM]
O=C(Cc1ccccc1)Nc1nn2c(-c3ccco3)nnc2s1 |  | 3 | -8 |  | 44 | 5100 |  | 
COCc1cc(C)nc2sc(-c3nc(N)nc(N(C)C)n3)c(N)c12 |  | 33 | -5 |  | 35 | 1600 |  | 
Nc1nc(-c2ccccc2)nc(-c2ccccc2O)n1 |  |  |  | 7.2 |  | 43 | 440 | 220
N#Cc1cnc(N)nc1-c1ccccc1 |  | 13 |  | 900 |  | 300 |  | 

Further lines, results first:

inhibition (Adenosine receptor A2a [1]) [%] | inhibition [2] [%] | inhibition [3] [%] | Ki (Adenosine receptor A1) [nM] | inhibition [4] [%] | Ki (Adenosine receptor A2a [5]) [nM] | Ki (Adenosine receptor A3) [nM] | Ki (Adenosine receptor A2b) [nM] | Compound
42 | -3 | 14 | 3200 |  |  |  |  | C=CCn1c(=O)[nH]c2nc3cc(NC(C)=O)ccc3nc2c1=O
 | 21 | 32 | 510 |  | 31000 |  |  | COc1nc(N)c(C#N)c(-c2ccc3c(c2)OCO3)c1C#N
